Assay results: ChEMBL document CHEMBL1123757, “Selective thromboxane synthetase inhibitors and antihypertensive agents. New derivatives of 4-hydrazino-5H-pyridazino[4,5-b]indole, 4-hydrazinopyridazino[4,5-a]indole, and related compounds” (J Med Chem, 1987)

Key:
[1] = target: T1, Thromboxane-A synthase (Homo sapiens) (UniProt P24557); test: Effect on thromboxane synthetase activity on ex vivo platelet aggregation induced by TXB2 at 50 mg/kg expressed as percent increase; format: functional, organism-based; design: dose 50 mg/kg; conditions: Cavia porcellus
T1 sequence (whole entry): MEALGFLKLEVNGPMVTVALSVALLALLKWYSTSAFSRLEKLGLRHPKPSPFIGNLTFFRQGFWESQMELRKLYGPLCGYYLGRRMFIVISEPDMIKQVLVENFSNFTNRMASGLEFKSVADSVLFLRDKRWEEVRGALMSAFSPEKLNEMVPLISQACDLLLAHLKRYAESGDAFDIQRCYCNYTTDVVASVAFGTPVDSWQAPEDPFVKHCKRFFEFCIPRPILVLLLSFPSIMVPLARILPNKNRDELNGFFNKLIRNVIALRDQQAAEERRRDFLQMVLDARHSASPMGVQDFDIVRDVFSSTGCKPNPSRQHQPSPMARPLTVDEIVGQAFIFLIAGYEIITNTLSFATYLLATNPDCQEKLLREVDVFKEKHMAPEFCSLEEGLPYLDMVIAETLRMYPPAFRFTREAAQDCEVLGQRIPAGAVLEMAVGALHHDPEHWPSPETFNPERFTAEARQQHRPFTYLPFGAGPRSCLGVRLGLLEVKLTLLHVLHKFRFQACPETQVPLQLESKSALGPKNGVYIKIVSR
Method in brief: (§1)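 Fasted male or female guinea pigs (250–300 g, five per group) dosed orally in normal saline or saline with 0.2% (carboxymethyl)cellulose/1.0% Tween 80; controls given vehicle. Under ether, cardiac blood collected into 3.8% citrate. PRP adjusted to […] and aggregation induced by ADP (second wave) or AA, read by absorbance aggregometry. PGE2 and TXB2 measured by RIA.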

[2] = Effect on PGI-2 release from rat aortic tissue at a final concentration of 10e -4 for an incubation time of 10 minutes; format: functional
Method in brief: (§2)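 Female Wistar rats (200–220 g) received heparin 200 IU/kg ip and were killed 10 min later. Aortic pieces of about 25 mm² were washed in ice-cold oxygenated Krebs–Henseleit buffer, then incubated in 1 mL buffer at 37 °C. Compound at 10^-4 M final was added 10 min before tissue transfer. PGI2 release was read as antiaggregatory activity of the incubate on ADP (2×10^-6 M)-induced human PRP aggregation and by 6-keto-PGF1α RIA. n = 4.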

[3] = Effect on PGI-2 release from rat aortic tissue at a final concentration of 10e -4 for an incubation time of 35 minutes; format: functional; method in brief: as §2
Cavia porcellus [4] = test: Effect on thromboxane synthetase activity on ex vivo platelet aggregation induced by PGE-2 at 50 mg/kg expressed as percent increase; format: functional; method in brief: as §1
[5] = Effect on thromboxane synthetase activity on in vitro platelet aggregation induced by AA at 10e -5 M expressed as percent increase in PGE-2; format: functional, Homo sapiens
Method in brief: (§3)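 Human citrated PRP adjusted to 200 000 […], compound at 10^-5 M final in saline/10% ethylene glycol, incubated at 37 °C. Aggregation induced with arachidonic acid 0.6 mM and read by Born absorbance aggregometry. PGE2 and TXB2 in the aggregated samples measured by radioimmunoassay. n = 5.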

[6] = target: T1, Thromboxane-A synthase (Homo sapiens); test: Effect on thromboxane synthetase activity on in vitro platelet aggregation induced by AA at 10e -5 M expressed as percent […] in TXB2; format: functional; method in brief: as §3
Cavia porcellus [7] = test: Effect on thromboxane synthetase activity on ex vivo platelet aggregation induced by PGE-2 at 100 mg/kg expressed as percent increase; format: functional; method in brief: as §1
[8] = Effect on PGI-2 release from rat aortic tissue at a final concentration of 10e -4 for an incubation time of 25 minutes; format: functional; method in brief: as §2
[9] = Effect on PGI-2 release from rat aortic tissue at a final concentration of 10e -4 for an incubation time of 30 minutes; format: functional; method in brief: as §2
[10] = target: T1, Thromboxane-A synthase (Homo sapiens); test: Effect on thromboxane synthetase activity on ex vivo platelet aggregation induced by TXB2 at 100 mg/kg expressed as percent increase; format: functional, organism-based; design: dose 100 mg/kg; conditions: Cavia porcellus; method in brief: as §1

inhibition [1]: 100%
inhibition [6]: 100%
inhibition [10]: 100%
SMILES: CC(=O)Oc1ccccc1C(=O)O [ASPIRIN]
Inhibition [2]: 80%
Inhibition [3]: 80%
Increase (Cavia porcellus [4]): 0%
Increase [5]: 0%
Increase (Cavia porcellus [7]): 0%
Inhibition [8]: 80%
Inhibition [9]: 80%
